According to ChEMBL document CHEMBL1629529, “Design, synthesis, and evaluation of diarylpyridines and diarylanilines as potent non-nucleoside HIV-1 reverse transcriptase inhibitors” (J Med Chem, 2010):

Experiments:
[1] = Cytotoxicity in human TZM-bl cells after 4 day by XTT assay; assay type: cell-based; conditions: 96 h
[2] = tested on: Human immunodeficiency virus 1; assay: Resistance index, ratio of EC50 for multidrug resistant HIV1 RTMDR to EC50 for wild type HIV1 NL4-3; assay type: functional
[3] = tested on: Human immunodeficiency virus 1; assay: Antiviral activity against multidrug resistant HIV1 A17 containing reverse transcripatseK103N and Y181C mutation infected in human MT2 cells assessed as reduction in p24 antigen level after 4 days by ELISA; assay type: functional, organism-based; conditions: Human immunodeficiency virus 1, A17, MT2, 96 h
Outline: (§1)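 MT-2 cells (10^4/well) were infected with 100 TCID50 virus in RPMI 1640 with 10% FBS, with or without graded compound concentrations, overnight. Supernatant was then replaced with compound-free medium. On day 4 post-infection, supernatant was mixed 1:1 with 5% Triton X-100 and p24 antigen was quantified by ELISA. Percent inhibition was converted to EC50 with CalcuSyn. Tested at least in triplicate.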

[4] = tested on: Human immunodeficiency virus 1; assay: Antiviral activity against HIV1 NL4-3 infected in human TZM-bl cells after 2 days by luciferase reporter gene assay; conditions: Human immunodeficiency virus 1, NL4-3, TZM-bl, 48 h; read-out: EC50
[5] = Selectivity index, ratio of CC50 for human TZM-bl cells to EC50 for HIV1 NL4-3; assay type: toxicity, cell-based; conditions: tzm-bl
MT2 = assay: Cytotoxicity in human MT2 cells after 4 day by XTT assay; assay type: cell-based; conditions: mt2, 96 h
Outline: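 MT-2 cells (5 · 10^5/mL) were mixed with an equal volume of graded compound concentrations and incubated 4 days at 37 °C. XTT solution (1 mg/mL) containing 0.02 μM phenazine methosulphate was then added. After 4 h, absorbance at 450 nm was read.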

[6] = tested on: Human immunodeficiency virus 1; assay: Resistance index, ratio of EC50 for multidrug resistant HIV1 A17 to EC50 for wild type HIV1 3B; assay type: functional
[7] = tested on: Human immunodeficiency virus 1; assay: Antiviral activity against multidrug resistant HIV1 RTMDR containing reverse transcriptase L74V, M41L, V106A and T215Y mutant infected in human TZM-bl cells after 4 days by luciferase reporter gene assay; assay type: functional, organism-based; conditions: Human immunodeficiency virus 1, RTMDR, 96 h
[8] = tested on: Human immunodeficiency virus 1; assay: Antiviral activity against HIV1 3B infected in human MT2 cells assessed as reduction in p24 antigen level after 4 days by ELISA; assay type: functional, organism-based; outline: as §1
[9] = Selectivity index, ratio of CC50 for human MT2 cells to EC50 for HIV1 3B; assay type: toxicity, cell-based; conditions: for Ratio CC50/EC50: mt2
Outline: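 SI = CC50/EC50 (p24 ELISA). XTT (1 mg/mL) containing 0.02 μM PMS was added for 4 h, then absorbance was read at 450 nm. CC50 was calculated with CalcuSyn.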

[10] = tested on: Human immunodeficiency virus 1; assay: Antiviral activity against multidrug resistant HIV1 RTMDR containing reverse transcriptase L74V, M41L, V106A and T215Y mutant infected in human TZM-bl cells after 2 days by luciferase reporter gene assay; conditions: Human immunodeficiency virus 1, RTMDR, 48 h
[11] = Human immunodeficiency virus 1, 3B, MT2, 96 h, read-out: EC50

Row | Compound | CC50 [1] [nM] | Ratio EC50 [2] | EC50 [3] [nM] | EC50 [4] [nM] | Ratio CC50/EC50 [5] | CC50 (MT2) [nM] | Ratio EC50 [6] | EC50 [7] [nM] | EC50 [8, 11] [nM] | Ratio CC50/EC50 [9] | selectivity ratio ([9]; MT2 cells, read-out: Ratio CC50/EC50) | EC50 [10] [nM] | EC50 ([8]; mt2)
1 | Cc1cc(/C=C/C#N)cc(C)c1Oc1ccc(N)c(Nc2ccc(C#N)cc2)n1 | 9750 | 0.83 | 200 | 0.71 | 13732 | 5630 | 14 | 0.59 | < 14 | > 402 |  |  | 
2 | Cc1cc(/C=C/C#N)cc(C)c1Oc1cc(Nc2ccc(C#N)cc2)c(N)cc1[N+](=O)[O-] | > 47100 | 2.29 | 95 | 0.38 | > 123842 | 88200 | 6.79 | 0.87 | < 14 | > 6298 |  |  | 
3 | CC(=O)CCc1cc(C)c(Oc2ccc(N)c(Nc3ccc(C#N)cc3)n2)c(C)c1 | 9250 | 1.64 | 730 | 1.95 | 4744 | 18400 | 13 | 3.2 | 55 |  | 1840 |  | 
4 | Cc1cc(Br)cc(C)c1Oc1ccc(N)c(Nc2ccc(C#N)cc2)n1 | 15500 | 0.93 | 3490 | 7.29 | 2132 | 9610 | 106 |  | 33 | 291 |  | 6.8 | 
5 | Cc1cc(C#N)cc(C)c1Oc1nc(Nc2ccc(C#N)cc2)nc(N)c1Br [ETRAVIRINE] | 8960 |  | 330 |  |  | 50700 |  | 1 | 41 |  |  |  | 
6 | Cc1cc(C#N)cc(C)c1Oc1ccc(N)c(Nc2ccc(C#N)cc2)n1 |  | 1.41 | 390 |  | 13206 | > 100000 | 26 |  | 15 | > 6667 |  |  | 
7 | C#Cc1cc(C)c(Oc2ccc(N)c(Nc3ccc(C#N)cc3)n2)c(C)c1 |  | 1.34 | 1430 |  |  |  | 34 | 9 |  |  |  |  | 
8 | Cc1cc(C#CC2CC2)cc(C)c1Oc1ccc([N+](=O)[O-])c(Nc2ccc(C#N)cc2)n1 |  |  |  | > 47200 |  |  |  |  |  |  |  |  | Not Active
9 | Cc1cc(/C=C/C#N)cc(C)c1Oc1ccc([N+](=O)[O-])c(Nc2ccc(C#N)cc2)n1 | > 48700 | 1.85 | > 10000 | 8 | > 6082 | > 100000 | > 204 | 14.8 | 49 | > 2041 |  |  | 
10 | Cc1cc(Br)cc(C)c1Oc1ccc([N+](=O)[O-])c(Nc2ccc(C#N)cc2)n1 | > 45700 | 1.55 | > 10000 | 50.2 | > 909 | 65100 | >222 |  | 45 | 1447 |  | 77.6 | 
11 | Cc1cc(I)cc(C)c1Oc1ccc([N+](=O)[O-])c(Nc2ccc(C#N)cc2)n1 |  | 1.55 | > 10000 |  |  |  | >127 |  |  |  |  |  | 
12 | CC(=O)/C=C/c1cc(C)c(Oc2ccc([N+](=O)[O-])c(Nc3ccc(C#N)cc3)n2)c(C)c1 | > 46700 |  |  | 24.4 |  | > 47900 |  |  | 608 |  |  |  | 
13 | C=CCc1cc(C)c(Oc2ccc(N)c(Nc3ccc(C#N)cc3)n2)c(C)c1 | 8460 | 2.23 | > 10000 | 6.89 | 1228 | 14000 | > 149 | 15.4 | 67 | 209 |  |  | 
14 | Cc1cc(I)cc(C)c1Oc1ccc(N)c(Nc2ccc(C#N)cc2)n1 |  | 0.67 | 1930 |  |  |  | 36 |  |  |  |  |  | 
15 | Cc1cc(C#CC2CC2)cc(C)c1Oc1ccc(N)c(Nc2ccc(C#N)cc2)n1 | 7450 | 1.34 | > 10000 | 91.2 | 82 | 5710 | > 24 | 121 | 410 | 14 |  |  | 
16 | Cc1cc(/C=C/C#N)cc(C)c1Oc1cc(Nc2ccc(C#N)cc2)c([N+](=O)[O-])cc1[N+](=O)[O-] | > 44000 |  |  | 97.1 | > 453 | 21700 |  |  | 370 | 59.35 |  |  | 
17 | Cc1cc(C(O)C[N+](=O)[O-])cc(C)c1Oc1ccc([N+](=O)[O-])c(Nc2ccc(C#N)cc2)n1 (stereo not drawn) | > 44500 |  |  | 308 | > 145 | 27100 |  |  | 1710 | 16 |  |  | 
18 | CC(=O)/C=C/c1cc(C)c(Oc2cc(Nc3ccc(C#N)cc3)c(N)cc2[N+](=O)[O-])c(C)c1 | 5880 |  |  | 6.33 |  | 22600 |  |  | 47 |  |  |  | 
19 | Cc1cc(C(O)C[N+](=O)[O-])cc(C)c1Oc1ccc(N)c(Nc2ccc(C#N)cc2)n1.Cl (stereo not drawn) | 7020 |  |  | 10.1 | 695 | 20600 |  |  | 68 | 303 |  |  | 
20 | Cc1cc(/C=C/C(=O)O)cc(C)c1Oc1ccc([N+](=O)[O-])c(Nc2ccc(C#N)cc2)n1 | 27800 |  |  | 14900 |  | 34800 |  |  | 8120 |  |  |  | 
21 | CC(=O)/C=C/c1cc(C)c(Oc2cc(Nc3ccc(C#N)cc3)c([N+](=O)[O-])cc2[N+](=O)[O-])c(C)c1 | 24400 |  |  | 146 | 167 | > 100000 |  |  | 350 | > 286 |  |  | 
22 | C#Cc1cc(C)c(Oc2ccc([N+](=O)[O-])c(Nc3ccc(C#N)cc3)n2)c(C)c1 |  | 1.94 | > 10000 |  |  |  | > 40 | 215 |  |  |  |  | 
23 | Cc1cc(/C=C/C#N)cc(C)c1Oc1cc(Nc2ccc(C#N)cc2)c(N)cc1N | 14400 | 0.47 | 3050 | 4.3 | 3356 | 18900 | 128 | 2 | < 14 | > 1353 |  |  | 
24 | Cc1cc(/C=C/C(=O)O)cc(C)c1Oc1ccc(N)c(Nc2ccc(C#N)cc2)n1 | 18000 |  |  | 600 |  | 15700 |  |  | 630 |  |  |  | 
